Screens deposited in PubChem by Johns Hopkins Ion Channel Center.
Most compounds without a hit are left out; they make up all but 3.7% or so of the library.
KCNQ1 block: blocks the human KCNQ1 potassium channel; AID 2642; CHO-K1 KCNQ1, FluxOR thallium flux fluorescence; active compounds read high; P51787; 1.3% of 310,000 active; B-score at 10 µM;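 active = compounds whose thallium flux B-score, printed positive for inhibition, exceeds three library SD while starting fluorescence stays within three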;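 also: channel opened by potassium depolarization with thallium stimulus after 20 min compound exposure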
KCNQ1 pot: potentiates or activates the human KCNQ1 potassium channel; P51787; CHO-K1 KCNQ1, thallium flux FluxOR fluorescence; active compounds read high; B-score at 10 µM; 0.35% of 310,000 active; AID 2648;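 active = fluorescence ratio B-score, a plate-corrected score, at least three library SD, with initial intensity B-score within 5 SD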
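System: Stable KCNQ1 CHO-K1 line | Incubation: 90 min dye loading and 20 min compound exposure, both at room temperature | Measure: Ratio B score | Medium: Assay buffer for compound exposure, DMSO matched across wells | Compound dosing: Single-concentration screen | Probe or stimulus: K+/Tl+ depolarizing stimulus | Measured by: Kinetic FluxOR fluorescence, 10 s baseline plus 110 s post-stimulus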
KCNK3 inh: human KCNK3 channel inhibition, primary screen | O14649 | CHO-KCNK3 thallium flux, FluxOR fluorescence; active compounds read low | B-score at 10 µM | 0.84% of 340,000 active | AID 602410;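 active = B-score under library mean minus 4 SD, starting fluorescence ratio at most library mean plus 5 SD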;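 also: more negative B-score means stronger inhibition of thallium flux through KCNK3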
KCNK9 block: human KCNK9 channel inhibition. Q9NPC2. HEK293 KCNK9, FluxOR thallium flux fluorescence; active compounds read low. B-score at 10 µM. 1.2% of 310,000 active. AID 488922;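 active = ratio B-score over 3 SD below the library mean, with starting fluorescence within 5 SD of its mean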;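 also: negative B-score means less thallium flux so channel inhibition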
hERG protect: hERG (human) protection from proarrhythmic block | CHO-hERG, FluxOR thallium flux, dofetilide IC70 present | activation (rescue from dofetilide block), less the hit threshold, % at 10 µM | 0.51% of 310,000 active;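 active = activation above the mean of controls blocked by dofetilide plus 5 SD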;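 also: thallium influx through hERG after potassium depolarization seen as dye fluorescence rise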
Kir21 block: inhibitors of mouse Kir2.1 inward-rectifier potassium channel; P35561; HEK293-Kir2.1, FluxOR thallium flux fluorescence; active compounds read low; 0.85% of 310,000 active; B-score at 10 µM;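 active = fluorescence ratio B-score at or below minus 3 SD of library scores, with starting-brightness B-score within 2 SD, cut at about -4.2 in these data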;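 also: channel flux triggered by added potassium and thallium sulfate stimulus; B-score of peak minus minimum fluorescence over baseline after thallium stimulus; more negative B-score means stronger Kir2.1 block with less thallium influx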
Target sequence (P35561 whole entry, looked up): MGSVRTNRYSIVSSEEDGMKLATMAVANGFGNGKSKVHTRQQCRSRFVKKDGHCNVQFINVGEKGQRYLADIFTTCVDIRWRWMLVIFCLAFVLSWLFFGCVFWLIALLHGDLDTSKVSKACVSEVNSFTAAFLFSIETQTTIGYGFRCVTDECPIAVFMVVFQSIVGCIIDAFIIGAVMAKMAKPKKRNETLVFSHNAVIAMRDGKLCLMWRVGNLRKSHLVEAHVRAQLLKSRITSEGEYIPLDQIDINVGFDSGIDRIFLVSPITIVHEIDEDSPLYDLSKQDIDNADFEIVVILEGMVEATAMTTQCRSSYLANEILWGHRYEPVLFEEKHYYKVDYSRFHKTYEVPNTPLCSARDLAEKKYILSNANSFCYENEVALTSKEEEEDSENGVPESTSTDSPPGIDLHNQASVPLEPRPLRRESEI
KCNK9 inh conf: human KCNK9 inhibitor confirmation. 43% of 4,900 active. shares compounds with KCNK9 block. inhibition, % at 10 µM. HEK293 KCNK9 cells, FluxOR thallium flux fluorescence;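 active = thallium signal inhibited by more than 5 SD of the compound-free buffer control wells, on both duplicate plates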;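 also: 0% = assay buffer control wells without compound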
Kir2-1 spec: tests whether KCNK9 modulators also affect mouse Kir2.1 | shares compounds with KCNK9 block | 4% of 4,900 active | Kir2.1 cells, FluxOR thallium flux fluorescence | inhibition, % at 10 µM;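 active = thallium signal drop more than 5 SD beyond the mean of the no-compound control wells, seen in both duplicate plates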;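 also: signal is fluorescence rise after thallium addition divided by baseline fluorescence; plate controls were assay buffer only for no effect and full block by chlorpromazine control for full effect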
KCNK9 uninduced: second counter-screen for KCNK9 modulators: effect in non-induced cells; shares compounds with KCNK9 block; non-induced KCNK9-HEK293, FluxOR thallium flux; inhibition, % at 10 µM; 40% of 4,900 active;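 active = thallium signal drop beyond 5 SD of the untreated control mean, on both duplicate plates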;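 also: plate controls were buffer only IC0 wells for no effect and SID17386958 at its maximal inhibitory level for full effect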
An asterisk follows results filed as active; i = inactive; . = no result given.

SMILES	KCNQ1 block	KCNQ1 pot	KCNK3 inh	KCNK9 block	hERG protect	Kir21 block	KCNK9 inh conf	Kir2-1 spec	KCNK9 uninduced
COc1ccc(C(=O)NC(C)CCc2ccccc2)cc1 (stereo not given)	i	i	i	i	-1.7	1.48	.	.	.
COc1ccc(-n2ncc3c2CC(C)(C)CC3NC(=O)CCN2CCCCC2=O)cc1 (stereo not given)	i	i	i	i	-7.0	-0.04	.	.	.
CC(NC(=O)COC(=O)c1ccc([N+](=O)[O-])o1)c1ccccc1 (stereo not given)	.	.	i	.	.	.	.	.	.
CC(=O)c1cccc(NC(=O)c2cc(-c3ccncc3)nc3ccccc23)c1	.	.	i	.	.	.	.	.	.
COc1ccc(C(=O)N2CCCC(Nc3ccc(C(C)C)cc3)C2)c(OC)n1 (stereo not given)	i	i	i	i	-11.8	-0.25	i	i	i
CN(C)CCNC(=O)c1csc(Nc2cccc3ccccc23)n1	i	i	i	i	-3.5	0.29	.	.	.
O=C(CSc1nnc(SCc2cccc3ccccc23)s1)N/N=C/c1c[nH]c2ccccc12	i	i	i	i	-0.9	0.08	.	.	.
CC(C)[C@H](NC(N)=O)C(=O)Nc1cccc(S(=O)(=O)NC2=NCCCCC2)c1	.	.	i	.	.	.	.	.	.
COCC(C)NC(C(=O)Nc1ccc(Cl)c([N+](=O)[O-])c1)c1ccccc1 (stereo not given)	i	i	i	i	-9.6	-3.71	.	.	.
COc1cc(CNc2ncc(-c3ccc(Cl)cc3)n2C)cc(OC)c1OC	i	i	i	i	-6.5	0.6	.	.	.
O=[N+]([O-])c1ccc(COc2cccc(CNc3ccc(F)cc3)c2)cc1	6*	i	i	-8.34*	-2.0	-0.03	41.0%*	i	i
CCCCCCCSc1nnc(N)s1	i	i	i	i	-1.9	-0.2	.	.	.
COc1cccc(NC(=O)c2sc3nc(N4CCOCC4)c4c(c3c2N)CCCC4)c1	i	i	i	-11*	-16.1	0.59	i	i	i
CCc1ccc([C@@H]2C[C@H]3CN(Cc4ccccc4OC)C(=O)[C@]34CCCN24)cc1	i	i	i	i	-11.3	-0.09	.	.	.
CC(=O)N1c2c(cc(Br)cc2S(=O)(=O)NCc2cccnc2)CC1C (stereo not given)	i	i	i	i	-3.4	0.85	.	.	.
COc1ccc(CCNC(=O)C/C(C)=N/NC(=O)c2ccc([N+](=O)[O-])cc2Cl)cc1OC	i	i	i	i	-13.1	1.56	.	.	.
O=C(CN1C(=O)S/C(=C\C=C\c2ccccc2)C1=O)Nc1cccc(O)c1	i	i	i	i	-6.5	0.22	.	.	.
Cc1onc(-c2ccccc2)c1C(=O)Nc1sc2c(c1C#N)CCC2	i	i	i	i	-11.6	1.55	.	.	.
Cc1ccc(C(=O)Nc2nc(-c3ccccn3)cs2)cc1S(=O)(=O)N1CCOCC1	.	.	i	.	.	.	.	.	.
C(=NN1CCCCCC1)c1ccc2c(c1)OCO2	.	.	i	.	.	.	.	.	.
c1csc(-c2noc(COc3ccc4c(c3)CCCC4)n2)c1	i	i	i	i	-16.0	0.78	i	i	i
O=[N+]([O-])c1c(Nc2ccccc2O)ccc2nonc12	i	i	i	i	-1.1	1.48	.	.	.
CCOC(=O)C1CCCN(C2=NC(=O)/C(=C/c3ccc(N(C)C)cc3)S2)C1 (stereo not given)	8*	i	i	-8.42*	-28.8	-5.82	55.5%*	i	86.0%*
